What was measured:
[1] = target: T1, Prostaglandin G/H synthase 2 (Homo sapiens) (UniProt P35354); assay: Inhibition of LPS-stimulated COX2 in human whole blood assessed as reduction in PGF2alpha production by measuring remaining activity at 100 uM preincubated for 15 mins followed by LPS addition measured after 24 hrs by LC-MS/MS analysis
T1 sequence (whole entry): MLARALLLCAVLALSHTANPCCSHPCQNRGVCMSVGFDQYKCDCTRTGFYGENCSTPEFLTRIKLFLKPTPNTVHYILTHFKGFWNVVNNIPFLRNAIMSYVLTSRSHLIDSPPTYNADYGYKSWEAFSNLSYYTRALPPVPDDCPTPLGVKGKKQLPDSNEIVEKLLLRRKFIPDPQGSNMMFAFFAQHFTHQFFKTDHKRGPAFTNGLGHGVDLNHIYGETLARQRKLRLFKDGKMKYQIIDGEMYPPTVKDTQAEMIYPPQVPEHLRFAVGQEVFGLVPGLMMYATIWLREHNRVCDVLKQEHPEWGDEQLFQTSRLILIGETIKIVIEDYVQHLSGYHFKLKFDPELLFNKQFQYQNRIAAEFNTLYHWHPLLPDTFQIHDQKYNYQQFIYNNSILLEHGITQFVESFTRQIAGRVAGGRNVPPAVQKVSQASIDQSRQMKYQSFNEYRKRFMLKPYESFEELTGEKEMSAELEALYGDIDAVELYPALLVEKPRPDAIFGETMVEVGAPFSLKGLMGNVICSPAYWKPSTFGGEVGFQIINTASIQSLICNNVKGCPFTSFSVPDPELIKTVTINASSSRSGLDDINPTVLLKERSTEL
Method in brief: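 Heparinized human whole blood (500 µL) mixed with compound in DMSO, with acetylsalicylic acid added to block COX-1, held 15 min at 37 °C, then stimulated with LPS in autologous plasma to induce COX-2/mPGES-1. After 24 h at 37 °C, samples chilled 5 min on ice; plasma collected, prostaglandins extracted and measured by LC–MS/MS. Remaining activity given relative to vehicle control.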

[2] = target: Prostaglandin G/H synthase 1 (Homo sapiens) (UniProt P23219); assay: Inhibition of COX1 in human whole blood assessed as reduction in PGD2 production by measuring remaining activity at 100 uM after 1 hr by LC-MS/MS analysis
[3] = target: T2, Polyunsaturated fatty acid 5-lipoxygenase (Homo sapiens) (UniProt P09917); assay: Inhibition of calcium ionophore (A23187)-stimulated human 5-LO assessed as reduction of 5(S)-HETE production by measuring remaining activity at 100 uM preincubated for 15 mins followed by calcium ionophore (A23187) addition measured after 15 mins by LC-MS/MS analysis
T2 sequence (whole entry): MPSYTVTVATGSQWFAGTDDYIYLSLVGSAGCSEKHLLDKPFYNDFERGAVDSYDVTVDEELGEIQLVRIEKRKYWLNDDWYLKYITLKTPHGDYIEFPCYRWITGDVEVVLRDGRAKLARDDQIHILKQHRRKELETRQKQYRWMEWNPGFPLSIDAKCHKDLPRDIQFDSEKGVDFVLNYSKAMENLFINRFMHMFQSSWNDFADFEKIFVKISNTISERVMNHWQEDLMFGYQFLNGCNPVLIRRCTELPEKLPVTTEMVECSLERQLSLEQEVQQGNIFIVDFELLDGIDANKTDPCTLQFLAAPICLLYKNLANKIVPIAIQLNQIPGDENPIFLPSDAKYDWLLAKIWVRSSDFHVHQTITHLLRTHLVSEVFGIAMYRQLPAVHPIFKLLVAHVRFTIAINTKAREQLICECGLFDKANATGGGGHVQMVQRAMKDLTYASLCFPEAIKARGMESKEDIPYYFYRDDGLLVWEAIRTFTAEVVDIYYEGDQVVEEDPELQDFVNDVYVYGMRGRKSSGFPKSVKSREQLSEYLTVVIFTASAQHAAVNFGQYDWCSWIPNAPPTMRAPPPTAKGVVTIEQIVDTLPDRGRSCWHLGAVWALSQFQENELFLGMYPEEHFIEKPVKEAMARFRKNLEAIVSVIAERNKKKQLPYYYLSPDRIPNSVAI
Method in brief: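 Heparinized human whole blood (500 µL) preincubated with compound 15 min at 37 °C, then stimulated with 20 µM calcium ionophore A23187 in autologous plasma for 15 min at 37 °C. Plasma spiked with deuterated LTB₄ and HETE internal standards, extracted into ethyl acetate, analysed by LC–MS/MS. Inhibition scored when a level fell by 33% or more versus control.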

Chain of Prostaglandin G/H synthase 1 (Homo sapiens) (P23219 whole entry): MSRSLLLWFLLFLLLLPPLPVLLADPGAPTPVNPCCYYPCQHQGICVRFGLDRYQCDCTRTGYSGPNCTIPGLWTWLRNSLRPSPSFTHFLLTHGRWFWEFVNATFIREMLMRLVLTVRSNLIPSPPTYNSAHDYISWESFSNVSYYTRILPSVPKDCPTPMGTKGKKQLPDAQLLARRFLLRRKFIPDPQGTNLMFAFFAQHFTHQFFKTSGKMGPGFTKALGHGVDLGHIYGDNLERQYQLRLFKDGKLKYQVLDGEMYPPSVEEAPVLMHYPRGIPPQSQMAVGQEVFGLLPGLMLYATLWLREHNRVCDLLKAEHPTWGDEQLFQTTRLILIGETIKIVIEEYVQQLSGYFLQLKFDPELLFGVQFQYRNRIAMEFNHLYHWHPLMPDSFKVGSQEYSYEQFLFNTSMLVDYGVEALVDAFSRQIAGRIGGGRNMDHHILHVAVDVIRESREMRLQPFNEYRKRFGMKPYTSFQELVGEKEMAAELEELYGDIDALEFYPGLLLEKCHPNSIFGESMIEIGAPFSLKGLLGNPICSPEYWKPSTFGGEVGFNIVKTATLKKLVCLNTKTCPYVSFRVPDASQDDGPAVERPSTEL

| Activity [1] [%] | Activity [2] [%] | Activity [3] [%] | Compound |
| --- | --- | --- | --- |
| 107 | 89.2 | 120 | COc1ccc(CN(Cc2ccccc2)S(=O)(=O)c2ccc(C(=O)O)cc2)cc1 |
| 92.5 | 61.5 | 98.7 | O=C(O)c1ccc(S(=O)(=O)N(Cc2ccccc2)Cc2ccc(Oc3ccccc3)cc2)cc1 |
| 86.8 | 48.5 | 125 | O=C(O)c1ccc(S(=O)(=O)N(Cc2ccccc2)c2ccc(Oc3ccccc3)cc2)cc1 |
| 90.9 | 109 | 56.2 | O=C(O)c1ccc(S(=O)(=O)N(Cc2ccccc2)Cc2ccc(Nc3ccccc3)cc2)cc1 |
| 114 | 110 | 65.6 | COc1ccc(CN(CC2CCCCC2)S(=O)(=O)c2ccc(C(=O)O)cc2)cc1 |

Reference: ChEMBL document CHEMBL3091291, “Synthesis and pharmacological characterization of benzenesulfonamides as dual species inhibitors of human and murine mPGES-1” (Bioorg Med Chem, 2013)
